Activity calls are given as the source filed them. The calls are words filed in the database; no cut-off is given here.
Tests used:
B16 [1] = assay: Antitumor activity against mouse B16 cells allografted in B6D2F1 mouse assessed as mean survival time at 0.389 mg/kg/day, ip administered on day 1, 5 and 9 (reference value: 20.0 days); format: functional; details: route intraperitoneal
Summary of the method: (§1)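 Male B6D2F1 mice implanted ip on day 0 with 0.25 mL of a 20% (w/v) B16 melanoma brei. Alkaloid sulfate salts given ip on days 1, 5, 9 or on days 5, 9, 13, groups of 10, against 30 untreated controls. Read-outs: median survival time with range of individual deaths, and percent increase in life span, with survivors counted on day 56.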

B16 [2] = assay: Antitumor activity against mouse B16 cells allografted in B6D2F1 mouse assessed as mean survival time at 0.648 mg/kg/day, ip administered on day 1, 5 and 9 (reference value: 20.0 days); format: functional; details: route intraperitoneal; summary of the method: as §1
P388 [3] = assay: Antitumor activity against mouse P388 cells allografted in mouse assessed as increase in life span at 9 mg/kg/day, ip after 1 day; format: functional; details: 24 h, route intraperitoneal
Summary of the method: (§2)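 P388 ascites implanted ip in mice, 10 animals per group. Sulfate salts given ip either daily on days 1-9 or as a single dose on day 1. Median life span was calculated using all deaths and survivors. Percent increase in life span was taken over untreated controls. The highest nontoxic dose was noted.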

B16 [4] = assay: Antitumor activity against mouse B16 cells allografted in B6D2F1 mouse assessed as mean survival time at 1.08 mg/kg/day, ip administered on day 1, 5 and 9 (reference value: 20.0 days); format: functional; details: route intraperitoneal; summary of the method: as §1
P388 [5] = assay: Antitumor activity against mouse P388 cells allografted in mouse assessed as increase in life span at 6 mg/kg/day, ip after 1 day; format: functional; details: 24 h, route intraperitoneal; summary of the method: as §2
P388 [6] = assay: Antitumor activity against mouse P388 cells allografted in mouse assessed as increase in life span at 4 mg/kg/day, ip after 1 day; format: functional; details: 24 h, route intraperitoneal; summary of the method: as §2
P388 [7] = assay: Antitumor activity against mouse P388 cells allografted in mouse assessed as increase in life span at 2.7 mg/kg/day, ip after 1 day; format: functional; details: 24 h, route intraperitoneal; summary of the method: as §2
B16 [8] = assay: Antitumor activity against mouse B16 cells allografted in B6D2F1 mouse assessed as mean survival time at 1.8 mg/kg/day, ip administered on day 1, 5 and 9 (reference value: 20.0 days); format: functional; details: route intraperitoneal; summary of the method: as §1
B16 [9] = assay: Antitumor activity against mouse B16 cells allografted in B6D2F1 mouse assessed as mean survival time at 3 mg/kg/day, ip administered on day 1, 5 and 9 (reference value: 20.0 days); format: functional; details: route intraperitoneal; summary of the method: as §1
[10] = Toxicity in ip dosed mouse allografted with mouse p388 cells administered from day 1 to day 9; format: organism-based; details: in vivo, read-out: MNTD; summary of the method: as §2
[11] = Toxicity in ip dosed mouse allografted with mouse p388 cells after 1 day; format: organism-based; details: in vivo, read-out: MNTD; summary of the method: as §2
B16 [12] = assay: Antitumor activity against mouse B16 cells allografted in B6D2F1 mouse assessed as increase in life span at 3 mg/kg/day, ip administered on day 1, 5 and 9 measured for 56 days relative to untreated control; format: functional; details: route intraperitoneal; summary of the method: as §1
B16 [13] = assay: Antitumor activity against mouse B16 cells allografted in B6D2F1 mouse assessed as increase in life span at 1.8 mg/kg/day, ip administered on day 1, 5 and 9 measured for 56 days relative to untreated control; format: functional; details: route intraperitoneal; summary of the method: as §1
B16 [14] = assay: Antitumor activity against mouse B16 cells allografted in B6D2F1 mouse assessed as increase in life span at 1.08 mg/kg/day, ip administered on day 1, 5 and 9 measured for 56 days relative to untreated control; format: functional; details: route intraperitoneal; summary of the method: as §1
B16 [15] = assay: Antitumor activity against mouse B16 cells allografted in B6D2F1 mouse assessed as increase in life span at 0.648 mg/kg/day, ip administered on day 1, 5 and 9 measured for 56 days relative to untreated control; format: functional; details: route intraperitoneal; summary of the method: as §1
B16 [16] = assay: Antitumor activity against mouse B16 cells allografted in B6D2F1 mouse assessed as increase in life span at 0.389 mg/kg/day, ip administered on day 1, 5 and 9 measured for 56 days relative to untreated control; format: functional; details: route intraperitoneal; summary of the method: as §1
B16 [17] = assay: Antitumor activity against mouse B16 cells allografted in B6D2F1 mouse assessed as mean survival time at 3 mg/kg/day, ip administered on day 5, 9 and 13 (reference value: 20.0 days); format: functional; details: route intraperitoneal; summary of the method: as §1
B16 [18] = assay: Antitumor activity against mouse B16 cells allografted in B6D2F1 mouse assessed as mean survival time at 1.8 mg/kg/day, ip administered on day 5, 9 and 13 (reference value: 20.0 days); format: functional; details: route intraperitoneal; summary of the method: as §1
B16 [19] = assay: Antitumor activity against mouse B16 cells allografted in B6D2F1 mouse assessed as mean survival time at 1.08 mg/kg/day, ip administered on day 5, 9 and 13 (reference value: 20.0 days); format: functional; details: route intraperitoneal; summary of the method: as §1
B16 [20] = assay: Antitumor activity against mouse B16 cells allografted in B6D2F1 mouse assessed as mean survival time at 0.648 mg/kg/day, ip administered on day 5, 9 and 13 (reference value: 20.0 days); format: functional; details: route intraperitoneal; summary of the method: as §1
B16 [21] = assay: Antitumor activity against mouse B16 cells allografted in B6D2F1 mouse assessed as mean survival time at 0.389 mg/kg/day, ip administered on day 5, 9 and 13 (reference value: 20.0 days); format: functional; details: route intraperitoneal; summary of the method: as §1
B16 [22] = assay: Antitumor activity against mouse B16 cells allografted in B6D2F1 mouse assessed as increase in life span at 3 mg/kg/day, ip administered on day 5, 9 and 13 measured for 56 days relative to untreated control; format: functional; details: route intraperitoneal; summary of the method: as §1
B16 [23] = assay: Antitumor activity against mouse B16 cells allografted in B6D2F1 mouse assessed as increase in life span at 1.8 mg/kg/day, ip administered on day 5, 9 and 13 measured for 56 days relative to untreated control; format: functional; details: route intraperitoneal; summary of the method: as §1
B16 [24] = assay: Antitumor activity against mouse B16 cells allografted in B6D2F1 mouse assessed as increase in life span at 1.08 mg/kg/day, ip administered on day 5, 9 and 13 measured for 56 days relative to untreated control; format: functional; details: route intraperitoneal; summary of the method: as §1
B16 [25] = assay: Antitumor activity against mouse B16 cells allografted in B6D2F1 mouse assessed as increase in life span at 0.648 mg/kg/day, ip administered on day 5, 9 and 13 measured for 56 days relative to untreated control; format: functional; details: route intraperitoneal; summary of the method: as §1
B16 [26] = assay: Antitumor activity against mouse B16 cells allografted in B6D2F1 mouse assessed as increase in life span at 0.389 mg/kg/day, ip administered on day 5, 9 and 13 measured for 56 days relative to untreated control; format: functional; details: route intraperitoneal; summary of the method: as §1
[27] = Antitumor activity against mouse Ridgeway osteogenic sarcoma cells allografted in mouse at 0.1 to 0.35 mg/kg/day, ip; format: functional; details: route intraperitoneal
Summary of the method: (§3)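 Sulfate salts given ip on days 1-9 against ROS and GLS in mice; tumor growth scored as percent inhibition versus controls (+++ = 75-100%, ++ = 50-75%, ± = under 25%).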

[28] = Antitumor activity against mouse Gardner lymphosarcoma cell allografted in mouse at 0.1 to 0.35 mg/kg/day, ip; format: functional; details: route intraperitoneal; summary of the method: as §3
[29] = Acute toxicity in ip dosed mouse; format: organism-based; details: in vivo
P388 [30] = assay: Antitumor activity against mouse P388 cells allografted in mouse assessed as survival at 2.7 mg/kg/day after 1 day; format: functional, organism-based
Summary of the method: (§4)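 P388 ascites implanted ip in mice; sulfate salts dosed either daily or as a single dose on day 1, 10 animals per group. Survivors per total were recorded, median life span was calculated using all deaths and survivors, and percent increase of life span was reported.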

[31] = Antitumor activity against mouse P1534(J) cells allografted in mouse assessed as tumor growth inhibition at 0.35 mg/kg/day, ip administered from day 1 to day 9 relative to unreated control; format: functional; details: P1534J, route intraperitoneal, read-out: TGI
Summary of the method: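 P1534(J) leukemia implanted subcutaneously in mice; sulfate salts given ip on days 1-9. Read-out is percent inhibition of tumor growth versus untreated controls.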

[32] = Toxicity in ip dosed mouse allografted with mouse P1534(J) cells administered from day 1 to day 9; format: organism-based; details: in vivo, read-out: MNTD
Summary of the method: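 P1534(J) leukemia implanted subcutaneously in mice. Sulfate salts given ip daily on days 1-9. Read-out was percent inhibition of tumor growth relative to untreated controls. The highest nontoxic dose was recorded.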

P388 [33] = assay: Antitumor activity against mouse P388 cells allografted in mouse assessed as survival at 4 mg/kg/day after 1 day; format: functional, organism-based; summary of the method: as §4
P388 [34] = assay: Antitumor activity against mouse P388 cells allografted in mouse assessed as survival at 0.4 mg/kg/day administered from day 1 to day 9; format: functional, organism-based; summary of the method: as §4
P388 [35] = assay: Antitumor activity against mouse P388 cells allografted in mouse assessed as increase in life span at 0.9 mg/kg/day, ip administered from day 1 to day 9 relative to untreated control; format: functional; details: route intraperitoneal; summary of the method: as §2
P388 [36] = assay: Antitumor activity against mouse P388 cells allografted in mouse assessed as increase in life span at 0.6 mg/kg/day, ip administered from day 1 to day 9 relative to untreated control; format: functional; details: route intraperitoneal; summary of the method: as §2
P388 [37] = assay: Antitumor activity against mouse P388 cells allografted in mouse assessed as increase in life span at 0.4 mg/kg/day, ip administered from day 1 to day 9 relative to untreated control; format: functional; details: route intraperitoneal; summary of the method: as §2
P388 [38] = assay: Antitumor activity against mouse P388 cells allografted in mouse assessed as increase in life span at 0.27 mg/kg/day, ip administered from day 1 to day 9 relative to untreated control; format: functional; details: route intraperitoneal; summary of the method: as §2
[39] = Acute toxicity in rat; format: organism-based; details: in vivo

CC[C@]1(O)C[C@@H]2CN(CCc3c([nH]c4ccccc34)[C@@](C(=O)OC)(c3cc4c(cc3OC)N(C)[C@H]3[C@@](O)(C(=O)OC)[C@H](OC(C)=O)[C@]5(CC)C=CCN6CC[C@]43[C@@H]65)C2)C1.O=S(=O)(O)O [VINBLASTINE SULFATE]
MST (B16 [1]): 32 days
MST (B16 [2]): 33.5 days
ILS at 9 mg/kg/day (P388 [3]): 127%
MST (B16 [4]): 35.5 days
ILS at 6 mg/kg/day (P388 [5]): 109%
ILS at 4 mg/kg/day (P388 [6]): 95%
ILS at 2.7 mg/kg/day (P388 [7]): 81%
MST (B16 [8]): 38.5 days
MST (B16 [9]): 40.5 days
MTD [10]: 0.9 mg/kg/day
MTD at 24 h [11]: 9 mg/kg/day
ILS at 3 mg/kg/day (B16 [12]): 102%
ILS at 1.8 mg/kg/day (B16 [13]): 92%
ILS at 1.08 mg/kg/day (B16 [14]): 78%
ILS at 0.648 mg/kg/day (B16 [15]): 68%
ILS at 0.389 mg/kg/day (B16 [16]): 60%
MST (B16 [17]): 32.5 days
MST (B16 [18]): 25 days
MST (B16 [19]): 27.5 days
MST (B16 [20]): 28 days
MST (B16 [21]): 22.5 days
ILS at 3 mg/kg/day (B16 [22]): 62%
ILS at 1.8 mg/kg/day (B16 [23]): 25%
ILS at 1.08 mg/kg/day (B16 [24]): 39%
ILS at 0.648 mg/kg/day (B16 [25]): 40%
ILS at 0.389 mg/kg/day (B16 [26]): 12%
TGI [27]: <25%
TGI [28]: <25%
LD50 [29]: 10 mg/kg
Activity (P388 [30]): inactive
inhibition in vivo at 0.35 mg/kg/day [31]: 54%
MTD [32]: 0.35 mg/kg/day
Activity (P388 [33]): inactive
Activity (P388 [34]): inactive
ILS at 0.9 mg/kg/day (P388 [35]): 109%
ILS at 0.6 mg/kg/day (P388 [36]): > 263%
ILS at 0.4 mg/kg/day (P388 [37]): 72%
ILS at 0.27 mg/kg/day (P388 [38]): 131%
LD50 [39]: 2.9 mg/kg

From ChEMBL document CHEMBL3272325, “Structure-activity relationships of dimeric Catharanthus alkaloids. 1. Deacetylvinblastine amide (vindesine) sulfate” (J Med Chem, 1978)
